Results gathered from unrelated publications.
Compare with care: the assays were run in different laboratories.
Target: Dual specificity protein kinase CLK1 (CLK1, Homo sapiens, UniProt P49759)

SMILES	assay	conditions	measurement	result
COc1cc2ncnc(Nc3ccc(Oc4ccccc4)cc3C)c2cc1OC	enzyme activity, inhibitor	1 µM	inhibition	3%
CN1CC(Oc2cnc(C#N)cc2-c2ccn3nc(NC(=O)C4CC4)cc3c2)C1	enzyme activity, inhibitor	1 µM	inhibition	-3%
C#Cc1cccc(Nc2ncnc3cc(OCCOC)c(OCCOC)cc23)c1	cell-free assay	0.5 µM	remaining signal	107%
CNC(=O)Nc1ccc2c(c1)CC[C@@]21OC(=O)N(CC(=O)N(Cc2ccc(F)cc2)[C@@H](C)C(F)(F)F)C1=O	cell-free assay, competition with immobilised ligand	1 µM	remaining binding	69%
Nc1ncnc2occ(-c3ccc(NC(=O)Nc4cc(C(F)(F)F)ccc4F)cc3)c12	cell-free assay, inhibitor	20 µM	remaining signal	0.65%
CNCc1ccccc1-c1csc([C@@H](C)Nc2nc(C)nc3cc(OC)c(OC)cc23)c1	cell-free assay, competition with immobilised ligand	1 µM	remaining binding	98%
Cn1cnc(Br)c1C1=CN(c2ncnc3[nH]cnc23)CCS1	enzyme activity, inhibitor, radiometric	2 µM	inhibition	96.1%
O=C(Nc1cnn(-c2csc(C(=O)NC3COC3)c2)c1)Nc1c(F)cccc1Cl	enzyme activity, inhibitor	5 µM	remaining activity	74.9%
Cc1cnc(NC2CCOCC2)nc1-n1cnc(C(=O)NC(CN)c2cc(F)cc(Cl)c2)c1 (stereo not shown)	enzyme activity, inhibitor, radiometric	1 µM	remaining activity	62%
CC/C(=N\NC(=O)NCc1cccc(O)c1)c1ccc(O)c(C)c1O	enzyme activity, inhibitor	0.1 µM	inhibition	0.7%
CCc1ccccc1C(=O)Nc1n[nH]c2c(C)c(F)c(C3C(C#N)=C(C)N(C)C(C)=C3C#N)cc12	cell-free assay, competition with immobilised ligand	1 µM	remaining binding	84%
COc1cc(-c2cc(-c3ccc(N4CCNCC4)cc3)cnc2C)cc(OC)c1OC	enzyme activity, inhibitor	1 µM	inhibition	1%
Cc1nc(Cc2cccc(C(F)(F)F)c2)sc1-c1ccc(C(N)=O)nc1	cell-free assay, competition with immobilised ligand	1 µM	remaining binding	83%
c1nc2c(Nc3ccc4c(c3)OCCO4)nc(Nc3ccc4c(c3)OCCO4)nc2[nH]1	enzyme activity, inhibitor	10 µM	activity vs control	2.2%
N#CCCc1ccc2c(c1)-c1[nH]c3ccc([N+](=O)[O-])cc3c1CC(=O)N2	cell-free assay	0.5 µM	remaining signal	99.6%
CNC(=O)c1ccc(Nc2ncc(C(F)(F)F)c(NCc3nccnc3N(C)S(C)(=O)=O)n2)cc1	cell-free assay, competition with immobilised ligand	0.1 µM	remaining binding	23%
COc1cc(Cl)c(C(=O)N[C@@H](CN[C@H]2CC[C@@H](N)CC2)Cc2ccc(C#N)cc2)cc1-c1ccc(CN[C@H](C)c2ccc(C)cc2)o1	enzyme activity, inhibitor	1 µM	remaining activity	91%
CC(C)(C)c1nc(-c2cccc(NS(=O)(=O)c3c(F)cccc3F)c2F)c(-c2ccnc(N)n2)s1	enzyme activity, inhibitor, radiometric	1 µM	remaining activity	89%
Cc1cc(-n2nc(Cc3cc(F)cc(C(F)(F)F)c3)nc2C)ccc1C(N)=O	cell-free assay, competition with immobilised ligand	1 µM	remaining binding	86%
O=C1Nc2ccc(Cl)cc2C1=Cc1cc(Cl)c(O)c(Cl)c1	cell-free assay	0.5 µM	remaining signal	85%
O=C(NC[C@@H]1[C@H]2CN(C(=O)OCc3cc(C(F)(F)F)cc(C(F)(F)F)c3)C[C@@H]12)c1ccc2[nH]nnc2c1	cell-free assay, competition with immobilised ligand	1 µM	remaining binding	87%
CCN(CC)CCNC(=O)c1c(C)[nH]c(/C=C2\C(=O)Nc3ccc(F)cc32)c1C	cell-free assay	0.5 µM	remaining signal	23.3%
